Source: article PMC7709506 (ESMO Open, 2020)

Experiment: Plasma pharmacokinetics after single and multiple dosing
Format: in vivo, human
Details: for Accumulation ratio, geometric mean (CV %): AUC0–last day 15 / day 1; for Mean (SD) metabolite to parent ratio: ORM-21444 AUC0–last / ODM-203 AUC0–last
Outline: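 Oral once-daily test compound. Capsule single dose on day 1 after a low-phosphate light breakfast. In tablet cohorts, one capsule dose was followed a week later by continuous daily tablets from 200 mg. Plasma sampled on day 1 and day 8 or 15 predose and 0.1–24 h post-dose, plus predose from day 8. Cmax, Tmax and AUC0–last (linear trapezoidal) were log-transformed. Accumulation = day 15/day 1 AUC; metabolite ratio = metabolite/parent AUC.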

Cn1cc(-c2ccc3c(c2)ncn3-c2cc(NS(=O)(=O)C3CC3)cc(-c3ccc(F)cc3F)c2)cn1 [ODM-203]
interindividual variability of steady-state AUC (coefficient of variation) (400 mg tablet group at day 15): 90%
Accumulation ratio, geometric mean (CV %) (tablet 200 mg (n=3)): 2.3 (23)
Accumulation ratio, geometric mean (CV %) (tablet 300 mg (n=3)): 2.3 (123)
Accumulation ratio, geometric mean (CV %) (tablet 400 mg (n=24)): 5.5 (76)
Mean (SD) metabolite to parent ratio (tablet 200 mg, Day 1 (n=3)): 0.043 (0.022)
Mean (SD) metabolite to parent ratio (tablet 200 mg, Day 15 (n=3)): 0.085 (0.043)
Mean (SD) metabolite to parent ratio (tablet 300 mg, Day 1 (n=3)): 0.061 (0.030)
Mean (SD) metabolite to parent ratio (tablet 300 mg, Day 15 (n=3)): 0.094 (0.004)
Mean (SD) metabolite to parent ratio (tablet 400 mg, Day 1 (n=25)): 0.048 (0.034)
Mean (SD) metabolite to parent ratio (tablet 400 mg, Day 15 (n=24)): 0.117 (0.031)
average Tmax in different cohorts (after a single dose): 6 to 10 h
individual Tmax range (after a single dose): 3 to 24 h
average accumulation ratios (based on AUC0–last, different cohorts): 2.3–5.5
tablet formulation compared with capsule formulation (in vivo): higher exposure and lower variability
AUC ratio (metabolite ORM-21444 to ODM-203) (steady state): less than 0.15
half-life (suggested by accumulation ratios, different cohorts): 30 to 70 h
Cmax, geometric mean (CV %) (tablet 200 mg, Day 1 (n=3)): 1539 (9) ng/mL
Median (min, max) Tmax (tablet 200 mg, Day 1 (n=3)): 8.0 (7.7 to 11.1) h
Cmax, geometric mean (CV %) (tablet 200 mg, Day 15 (n=3)): 3118 (28) ng/mL
Mean (SD) Caverage (tablet 200 mg, Day 15 (n=3)): 2560 (719) ng/mL
Median (min, max) Tmax (tablet 200 mg, Day 15 (n=3)): 8.0 (6.0 to 11.2) h
Cmax, geometric mean (CV %) (tablet 300 mg, Day 1 (n=3)): 2608 (46) ng/mL
Median (min, max) Tmax (tablet 300 mg, Day 1 (n=3)): 6.0 (4.1 to 6.1) h
Cmax, geometric mean (CV %) (tablet 300 mg, Day 15 (n=3)): 4906 (148) ng/mL
Mean (SD) Caverage (tablet 300 mg, Day 15 (n=3)): 5652 (5460) ng/mL
Median (min, max) Tmax (tablet 300 mg, Day 15 (n=3)): 6.1 (3.1 to 8.7) h
Cmax, geometric mean (CV %) (tablet 400 mg, Day 1 (n=25)): 1933 (49) ng/mL
Median (min, max) Tmax (tablet 400 mg, Day 1 (n=25)): 6.3 (3.1 to 24.7) h
Cmax, geometric mean (CV %) (tablet 400 mg, Day 15 (n=24)): 9070 (81) ng/mL
Mean (SD) Caverage (tablet 400 mg, Day 15 (n=24)): 8928 (5148) ng/mL
Median (min, max) Tmax (tablet 400 mg, Day 15 (n=24)): 6.0 (0.0 to 23.3) h
